Screens: PubChem BioAssay, several laboratories
L major viab: Leishmania major promastigote growth inhibition; Leishmania major promastigotes, resazurin fluorescence viability; inhibition, % at 10 µM; AID 1063; hit rate 9% among 200,000; in the data active = inhibition above about 50%;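 also: promastigotes grown with compound for 44 hours at 28 °C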
PTEN del growth: growth suppressors of cells with PTEN tumor suppressor deletion. HCT116 PTEN-null viability, CellTiter-Glo, 60 h; hits give low values. viability, % at 10 µM. hit rate 1.2% among 140,000. AID 827;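 active = viability at or below a set limit, 4 SD under the median of all tested compounds, cut at about 3.7% in these data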;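 also: PTEN knockout HCT116 line with beta catenin targeted HCT116 as companion control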
PMI act: phosphomannose isomerase (human) activation; purified human PMI, coupled resazurin fluorescence, 20 min; hits give high values; 1 = vehicle control, 0 substrate-free wells; P34949; activation factor at 20 µM; hit rate 0.005% among 190,000; AID 1214;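 active = activation factor of 2 or more at 20 µM, relative to plate controls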
Target sequence (P34949 whole entry, looked up): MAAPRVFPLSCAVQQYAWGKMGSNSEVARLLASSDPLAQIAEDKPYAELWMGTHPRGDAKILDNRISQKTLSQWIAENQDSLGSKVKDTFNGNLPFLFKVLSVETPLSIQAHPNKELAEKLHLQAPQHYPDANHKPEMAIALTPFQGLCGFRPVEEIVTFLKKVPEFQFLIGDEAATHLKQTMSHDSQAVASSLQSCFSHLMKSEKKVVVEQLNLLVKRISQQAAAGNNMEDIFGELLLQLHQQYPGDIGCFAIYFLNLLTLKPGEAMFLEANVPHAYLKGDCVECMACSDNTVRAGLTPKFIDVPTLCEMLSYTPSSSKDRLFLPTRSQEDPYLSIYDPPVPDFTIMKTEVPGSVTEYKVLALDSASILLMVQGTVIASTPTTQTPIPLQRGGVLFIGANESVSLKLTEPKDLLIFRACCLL
HCT116 bCat-KO: beta-catenin-lacking colon tumor cell growth suppression. HCT116 beta-catenin knockout viability, CellTiter-Glo, 60 h; hits give low values. viability, % at 10 µM. hit rate 1.5% among 140,000;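 active = viability at or under a set limit, the compound median less 4 SD, cut at about 6% in these data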;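 also: 0% = Hyamine 1622 control at 20 µM and 100% = untreated cell control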
PMI act hi M6P: PMI (human) activation, high substrate; P34949; hit rate 0.34% among 190,000; AID 1216; activation factor at 20 µM; coupled PMI enzyme assay, resazurin fluorescence, 20 min; hits give high values; 1 = untreated enzyme, 0 = substrate-free blank;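 active = activation factor of 2 or more at 20 µM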
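Test system: human phosphomannose isomerase with PGI, G6PDH, diaphorase coupling enzymes; Amount: PMI at 15 ng/mL final; Reagent: Mannose-6-phosphate 1.0 mM (near-saturating) plus 0.22 mM NADP+; Timing: 20 min, room temperature; Technique: resorufin fluorescence at Ex 544/Em 590 nm; Dosing: 20 µM single dose.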
Starred values were filed as active, the others as inactive; · = not tested or not shown. The list is not random: actives were taken first. Their share in the collection is about 9.6%.

SMILES	L major viab	PTEN del growth	PMI act	HCT116 bCat-KO	PMI act hi M6P
CCOC(=O)N1CCN(C(=O)C2CCN(S(=O)(=O)c3cc(Cl)ccc3Cl)CC2)CC1	98.8*	84.0	0.9	93.5	0.9
Cc1nonc1C1CCCN1Cc1nc(-c2ccccc2Cl)oc1C (stereo not drawn)	16.2	·	0.8	·	0.9
Cc1ccc(S(=O)(=O)Nc2ccc(O)c(Sc3ncn[nH]3)c2)cc1	-1.3	·	0.8	·	0.7
CCN(CC)CCN1CCn2c3c(c4cc(C)ccc42)CCCC31 (stereo not drawn)	100.1*	27.2	1.3	47.3	1.2
CCN(CC)CC#CCC(O)(c1ccccc1)c1ccccc1	77.1*	·	1	·	1
CCO[C@@H]1OC(C(=O)NCc2nc3ccccc3[nH]2)=C[C@H](c2ccc(C(F)(F)F)cc2)[C@H]1CCCO	13.2	·	0.7	·	0.8
COC(=O)C1=[N+]([O-])OC(C(=O)OC)C1c1c[nH]c2ccccc12 (stereo not drawn)	0.0	97.9	1	89.8	0.8
CCC1(C)Cc2c(sc3c2c(=O)n(C)c2nnc(SCC(=O)c4ccc(Cl)cc4)n32)CO1 (stereo not drawn)	7.4	·	·	·	·
CC(/C=C/c1cccc([N+](=O)[O-])c1)=N\NC(=O)c1ccncc1	55.4*	27.9	1	20.2	1
COc1ccccc1/C=C1\SC(=S)N(CCC(=O)NC2=NCCS2)C1=O	51.6*	97.9	1	95.8	0.9
CC1CCc2ccccc2N1C(=N)N(C)C (stereo not drawn)	-8.3	·	0.9	·	0.9
CCN1CCCC1CNC(=O)C1c2cc(OC)c(OC)cc2C(=O)N(C)C1c1cccnc1 (stereo not drawn)	-4.4	96.5	1	99.4	1
COc1cc(CNCCN(C)C)c(Br)cc1OCC(=O)NCc1ccccc1	99.5*	109.6	1.2	92.3	1.1
CNC(=S)N(Cc1cccs1)Cc1cc2ccc(OC)cc2[nH]c1=O	70.3*	70.6	0.9	81.0	1
CSc1n[nH]c2nc3c(c(=O)n12)C1(CCCC1)Cc1ccccc1-3	2.2	95.3	1.6	90.0	2.2*
CC(C)(C)OC(=O)NCCCCCc1nnc(SCC(=O)Nc2cccc(Cl)c2)o1	0.2	83.2	1	83.2	1
O=C(CSc1ccccc1)Nc1ccc(N2CCN(c3ccccc3)CC2)c(F)c1	-4.4	98.4	1	83.8	1
Cc1c(C(=O)Nc2cccc(Cl)c2)c2ccccn2c1CCc1ccncc1	74.9*	30.8	1	45.1	1
COC(=O)c1cn(NC(=O)Cc2c(F)cccc2Cl)c(=O)c2ccccc12	3.0	·	1	·	1
O=c1[nH]c2ccccc2n1CCCN1CCCCC1	-1.8	·	1	·	1
CCn1c(SCc2ccc(Cl)cc2Cl)nc2nc3c(cc2c1=O)CCCC3	2.0	67.2	1	76.7	1
CCOC(=O)N1CCC(N2Cc3cccc(C(=O)N4CCN(c5cccc(C)c5C)CC4)c3C2=O)CC1	61.6*	·	0.9	·	1
Cc1cc(NC(=O)c2ccc3c(c2)OCO3)ccc1NC(=O)c1ccco1	7.1	73.1	1	70.1	1
O=C(CCCNC(=O)/C(=C\c1ccc(F)cc1)NC(=O)c1ccccc1)OCc1ccccc1	4.1	88.3	0.9	92.0	1
COc1ccc(CN2CCN(C(=O)c3cccs3)CC2)c(OC)c1OC	94.8*	99.5	0.9	94.8	1
SMILES	L major viab	PTEN del growth	PMI act	HCT116 bCat-KO	PMI act hi M6P
O=C(Nc1cccc(S(=O)(=O)N2CCCCC2)c1)c1cnccn1	86.6*	·	1.1	·	0.9
O=[N+]([O-])c1ccccc1Nc1c2ccccc2nc2ccccc12	17.0	·	1	·	0.9
CCC(C)C(NC(=O)C1CCC(C)CC1)C(=O)NC1CCN(Cc2ccccc2)CC1 (stereo not drawn)	-7.9	·	0.9	·	1
COc1ccc(S(=O)(=O)N2CCOCC2)cc1NC(=O)COC(=O)C1COc2ccccc2O1 (stereo not drawn)	66.2*	92.9	0.9	94.9	0.7
CCN1CCN(C(=S)c2ccc(Cl)c(Cl)c2)CC1	90.4*	92.0	1	101.3	1
O=[N+]([O-])c1cccc2ccc(/C=C/c3ccc(F)cc3)nc12	56.6*	59.9	1	58.3	1
COCCn1nnnc1C(c1cccs1)N1CCN(c2nc3ccccc3s2)CC1 (stereo not drawn)	94.8*	65.6	0.8	79.8	0.8
CC(C)n1c(Oc2ccc(F)cc2)nc2c1c(=O)n(C)c(=O)n2C	0.8	·	0.9	·	0.9
